The target in data set [1] is ATP-dependent translocase ABCB1 (Homo sapiens, UniProt P08183). Kind of data set: Reversal of P-gp-mediated drug resistance in human KBV cells assessed as potentiation of paclitaxel-induced cytotoxicity by measuring cell survival at 5 uM after 72 hrs by MTT assay (reference value: 98 +/- 19%). Format: cell-based. (In general: Tetrazolium dyes change colour on reduction, which living cells bring about.)

The nature of data set [2]: Cytotoxicity against human KBV cells assessed as cell survival at 5 uM after 72 hrs by MTT assay relative to control. The following applies: read-out: Survival. The class given is cell-based. Summed up: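 KBV cells (RPMI-1640 with 10% heat-inactivated FCS, 37 °C, 5% CO2, log-phase) were seeded in 96-well plates and exposed to compound alone at 5 µM for 72 h. MTT was added and incubated, then DMSO was added. OD was read at 570 nm and survival rate was calculated.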

Data set [3] is described as follows: n-octanol/aqueous buffer solution partition coefficient, log P of the compound at pH 6.8 after 4 hrs by HPLC method. The class given is physicochemical. The method, boiled down:
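Shake-flask partition between n-octanol and pH 6.8 buffer at a 1:1 ratio, room temperature, shaken 4 h. Compound concentration in each phase measured by HPLC.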

ATP-dependent translocase ABCB1, sequence (P08183 whole entry): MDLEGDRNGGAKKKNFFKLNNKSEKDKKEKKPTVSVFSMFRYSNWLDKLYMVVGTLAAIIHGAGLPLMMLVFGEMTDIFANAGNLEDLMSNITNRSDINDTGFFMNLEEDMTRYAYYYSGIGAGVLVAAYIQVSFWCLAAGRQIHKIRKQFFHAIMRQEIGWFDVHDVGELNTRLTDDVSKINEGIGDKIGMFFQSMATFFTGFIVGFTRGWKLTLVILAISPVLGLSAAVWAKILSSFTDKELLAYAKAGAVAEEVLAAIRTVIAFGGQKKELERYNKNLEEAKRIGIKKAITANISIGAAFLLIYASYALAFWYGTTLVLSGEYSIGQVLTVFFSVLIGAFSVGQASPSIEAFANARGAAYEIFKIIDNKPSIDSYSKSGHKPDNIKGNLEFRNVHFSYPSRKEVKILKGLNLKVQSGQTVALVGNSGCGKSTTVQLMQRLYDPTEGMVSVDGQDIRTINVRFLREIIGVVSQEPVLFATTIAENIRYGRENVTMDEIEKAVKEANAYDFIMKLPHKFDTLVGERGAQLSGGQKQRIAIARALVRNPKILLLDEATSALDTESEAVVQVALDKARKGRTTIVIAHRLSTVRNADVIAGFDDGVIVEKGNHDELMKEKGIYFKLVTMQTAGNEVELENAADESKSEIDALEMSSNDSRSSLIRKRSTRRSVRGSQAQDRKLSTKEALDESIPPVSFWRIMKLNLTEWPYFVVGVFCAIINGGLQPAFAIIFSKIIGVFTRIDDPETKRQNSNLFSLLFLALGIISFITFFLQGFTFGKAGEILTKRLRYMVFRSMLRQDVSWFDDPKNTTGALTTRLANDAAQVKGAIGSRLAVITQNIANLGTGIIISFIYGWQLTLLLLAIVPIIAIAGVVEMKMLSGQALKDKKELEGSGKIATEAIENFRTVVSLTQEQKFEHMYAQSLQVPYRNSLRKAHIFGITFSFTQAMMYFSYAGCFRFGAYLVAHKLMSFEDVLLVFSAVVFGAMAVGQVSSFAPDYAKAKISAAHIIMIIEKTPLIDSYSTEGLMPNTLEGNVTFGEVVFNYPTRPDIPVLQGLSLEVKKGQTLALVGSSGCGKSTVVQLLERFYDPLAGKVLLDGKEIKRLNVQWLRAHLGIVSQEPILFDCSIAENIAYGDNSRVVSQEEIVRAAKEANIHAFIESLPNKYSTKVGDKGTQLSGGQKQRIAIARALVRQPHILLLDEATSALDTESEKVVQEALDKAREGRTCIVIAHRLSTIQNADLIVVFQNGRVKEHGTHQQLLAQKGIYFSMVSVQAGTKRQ

In general, logD refers to lipophilicity at a set pH, counting ionised and neutral species. The low end stands for a more hydrophilic compound, the high end for a more lipophilic compound. Take `CC1(C)CC[C@]2(C(=O)N[C@@H](CO)C(=O)O)CC[C@]3(C)C(=CC[C@@H]4[C@@]5(C)Cc6nccnc6[C@@](C)(CO)[C@@H]5CC[C@]43C)[C@@H]2C1`: in data set [1], the Survival is 76%. In data set [2], the viability at 72 h, 5 µM amounted to 102%. In addition, the pH-dependent lipophilicity (logD) at 4 h in data set [3] was -0.11.
On to `CC1(C)CC[C@]2(C(=O)O)CC[C@]3(C)C(=CC[C@@H]4[C@@]5(C)CC[C@H](O)[C@@](C)(CO)[C@@H]5CC[C@]43C)[C@@H]2C1` [HEDERAGENIN], for which, in data set [1], the Survival was 100%.
In the case of `CC(C)[C@H](NC(=O)[C@]12CCC(C)(C)C[C@H]1C1=CC[C@@H]3[C@@]4(C)Cc5nccnc5[C@@](C)(CO)[C@@H]4CC[C@@]3(C)[C@]1(C)CC2)C(=O)O`, in data set [1], the Survival is given as 114%. Besides, in data set [2], the viability at 72 h, 5 µM was 83%. Further, the pH-dependent lipophilicity (logD) at 4 h in data set [3] was -0.78.
With `CC1(C)CC[C@]2(C(=O)n3ccnc3)CC[C@]3(C)C(=CC[C@@H]4[C@@]5(C)CC[C@H](O)[C@@](C)(CO)[C@@H]5CC[C@]43C)[C@@H]2C1`, the logD at 4 h in data set [3] was -0.4.
On to `CC1(C)CC[C@]2(C(=O)N[C@@H](Cc3ccc(O)cc3)C(=O)O)CC[C@]3(C)C(=CC[C@@H]4[C@@]5(C)Cc6nccnc6[C@@](C)(CO)[C@@H]5CC[C@]43C)[C@@H]2C1`, for which the Survival in data set [1] is recorded as 68%. Also, the viability at 72 h, 5 µM in data set [2] is 76%. Moreover, the pH-dependent lipophilicity (logD) at 4 h in data set [3] is -0.03.
Regarding `CC1(C)CC[C@]2(C(=O)OCCOC(=O)[C@]34CCC(C)(C)C[C@H]3C3=CC[C@@H]5[C@@]6(C)CC[C@H](O)[C@@](C)(CO)[C@@H]6CC[C@@]5(C)[C@]3(C)CC4)CC[C@]3(C)C(=CC[C@@H]4[C@@]5(C)CC[C@H](O)[C@@](C)(CO)[C@@H]5CC[C@]43C)[C@@H]2C1`, in data set [1], the Survival is 37%. Further, in data set [2], the viability at 72 h, 5 µM stood at 136%.
On to `CC1(C)CC[C@]2(C(=O)O)CC[C@]3(C)C(=CC[C@@H]4[C@@]5(C)Cc6nccnc6[C@@](C)(CO)[C@@H]5CC[C@]43C)[C@@H]2C1`, for which the Survival in data set [1] was 61%. In addition, the viability at 72 h, 5 µM in data set [2] stood at 89%. This molecule had a logD at 4 h in data set [3] of 0.24.
Turning to `CC1(C)CC[C@]2(C(=O)OCCCOC(=O)[C@]34CCC(C)(C)C[C@H]3C3=CC[C@@H]5[C@@]6(C)CC[C@H](O)[C@@](C)(CO)[C@@H]6CC[C@@]5(C)[C@]3(C)CC4)CC[C@]3(C)C(=CC[C@@H]4[C@@]5(C)CC[C@H](O)[C@@](C)(CO)[C@@H]5CC[C@]43C)[C@@H]2C1`, in data set [1], the Survival was found to be 45%. Moreover, in data set [2], the viability at 72 h, 5 µM stood at 107%.
Regarding `CC1(C)CC[C@]2(C(=O)ONC(=O)CCC(=O)O)CC[C@]3(C)C(=CC[C@@H]4[C@@]5(C)Cc6nccnc6[C@@](C)(CO)[C@@H]5CC[C@]43C)[C@@H]2C1`, the Survival in data set [1] was found to be 112%. Also, in data set [2], the viability at 72 h, 5 µM worked out at 89%. Moreover, in data set [3], the logD at 4 h is -0.78.
The like results for `CC1(C)CC[C@]2(C(=O)On3nnc4ccc(Cl)cc43)CC[C@]3(C)C(C(=O)C[C@@H]4[C@@]5(C)CCC(=O)[C@@](C)(CO)[C@@H]5CC[C@]43C)[C@@H]2C1` (some centres undefined) were, in that order, 112%, 98% and 0.1.
With `CC1(C)CC[C@]2(C(=O)N[C@@H](Cc3ccccc3)C(=O)O)CC[C@]3(C)C(=CC[C@@H]4[C@@]5(C)Cc6nccnc6[C@@](C)(CO)[C@@H]5CC[C@]43C)[C@@H]2C1`, the Survival in data set [1] was found to be 129%. Also, the viability at 72 h, 5 µM in data set [2] was 94%. In addition, in data set [3], the pH-dependent lipophilicity (logD) at 4 h is -0.32.
Taken in the same sequence, the figures for `CC1(C)CC[C@]2(C(=O)O)CC[C@]3(C)C(=CC[C@@H]4[C@@]5(C)Cc6nccnc6[C@@](C)(COC(=O)c6ccccc6C(=O)O)[C@@H]5CC[C@]43C)[C@@H]2C1` were 85%, 116% and -0.66.
For the molecule `CC1(C)CC[C@]2(C(=O)OCCCCOC(=O)[C@]34CCC(C)(C)C[C@H]3C3=CC[C@@H]5[C@@]6(C)CC[C@H](O)[C@@](C)(CO)[C@@H]6CC[C@@]5(C)[C@]3(C)CC4)CC[C@]3(C)C(=CC[C@@H]4[C@@]5(C)CC[C@H](O)[C@@](C)(CO)[C@@H]5CC[C@]43C)[C@@H]2C1`, the Survival in data set [1] turned out to be 44%. In addition, in data set [2], the viability at 72 h, 5 µM is 92%.
Take `CC1(C)CC[C@]2(C(=O)On3nnc4ccccc43)CC[C@]3(C)C(C(=O)C[C@@H]4[C@@]5(C)CCC(=O)[C@@](C)(CO)[C@@H]5CC[C@]43C)[C@@H]2C1` (some centres undefined): the Survival in data set [1] worked out at 127%. Moreover, in data set [2], the viability at 72 h, 5 µM turned out to be 110%. Further, in data set [3], the logD at 4 h is 0.14.
In the case of `CC1(C)CC[C@]2(C(=O)NCC(=O)O)CC[C@]3(C)C(=CC[C@@H]4[C@@]5(C)Cc6nccnc6[C@@](C)(CO)[C@@H]5CC[C@]43C)[C@@H]2C1`, the Survival in data set [1] is listed as 101%. In addition, the viability at 72 h, 5 µM in data set [2] was 96%. Besides, the logD at 4 h in data set [3] was -0.43.
Consider `COC(=O)CCC(=O)NOC(=O)[C@]12CCC(C)(C)C[C@H]1C1=CC[C@@H]3[C@@]4(C)Cc5nccnc5[C@@](C)(CO)[C@@H]4CC[C@@]3(C)[C@]1(C)CC2`, for which the Survival in data set [1] was 32%. Moreover, the viability at 72 h, 5 µM in data set [2] turned out to be 86%. For the same molecule, in data set [3], the logD at 4 h is -1.24.
For `CC1(C)CC[C@]2(C(=O)O)CC[C@]3(C)C(C(=O)C[C@@H]4[C@@]5(C)CCC(=O)[C@@](C)(CO)[C@@H]5CC[C@]43C)[C@@H]2C1` (some centres undefined), the Survival in data set [1] worked out at 104%. Also, the viability at 72 h, 5 µM in data set [2] amounted to 102%.
In the case of `CC(C)C[C@H](NC(=O)[C@]12CCC(C)(C)C[C@H]1C1=CC[C@@H]3[C@@]4(C)Cc5nccnc5[C@@](C)(CO)[C@@H]4CC[C@@]3(C)[C@]1(C)CC2)C(=O)O`, the Survival in data set [1] came out at 76%. For the same molecule, the viability at 72 h, 5 µM in data set [2] came out at 130%. Also, the logD at 4 h in data set [3] is 0.08.
Regarding `CSCC[C@H](NC(=O)[C@]12CCC(C)(C)C[C@H]1C1=CC[C@@H]3[C@@]4(C)Cc5nccnc5[C@@](C)(CO)[C@@H]4CC[C@@]3(C)[C@]1(C)CC2)C(=O)O`, the Survival in data set [1] was found to be 94%. Further, the viability at 72 h, 5 µM in data set [2] was found to be 94%. Moreover, the logD at 4 h in data set [3] was -0.2.
Turning to `CC1(C)CC[C@]2(C(=O)On3nnc4ccc(Cl)cc43)CC[C@]3(C)C(=CC[C@@H]4[C@@]5(C)CC[C@H](O)[C@@](C)(CO)[C@@H]5CC[C@]43C)[C@@H]2C1`, the Survival in data set [1] is reported as 111%. Also, the viability at 72 h, 5 µM in data set [2] is 97%. Further, the log distribution coefficient (logD) at 4 h in data set [3] was -0.75.
As for `CC1(C)CC[C@]2(C(=O)N[C@@H](CCC(=O)O)C(=O)O)CC[C@]3(C)C(=CC[C@@H]4[C@@]5(C)Cc6nccnc6[C@@](C)(CO)[C@@H]5CC[C@]43C)[C@@H]2C1`, in data set [1], the Survival stood at 80%. The viability at 72 h, 5 µM in data set [2] came to 91%. Also, in data set [3], the logD at 4 h was -0.66.
As for `COc1ccc(CCN(C)CCCC(C#N)(c2ccc(OC)c(OC)c2)C(C)C)cc1OC` (centres undefined), the Survival in data set [1] is given as 23%.
In the case of `CC1(C)CC[C@]2(C(=O)O)CC[C@]3(C)C(=CC[C@@H]4[C@@]5(C)Cc6nccnc6[C@@](C)(COC(=O)CCC(=O)O)[C@@H]5CC[C@]43C)[C@@H]2C1`, the Survival in data set [1] came out at 102%. Besides, the viability at 72 h, 5 µM in data set [2] turned out to be 96%. Also, the pH-dependent lipophilicity (logD) at 4 h in data set [3] was -0.28.
The like results for `C[C@H](NC(=O)[C@]12CCC(C)(C)C[C@H]1C1=CC[C@@H]3[C@@]4(C)Cc5nccnc5[C@@](C)(CO)[C@@H]4CC[C@@]3(C)[C@]1(C)CC2)C(=O)O` were, in that order, 264%, 98% and -1.07.
The like results for `CC1(C)CC[C@]2(C(=O)On3nnc4cccnc43)CC[C@]3(C)C(=CC[C@@H]4[C@@]5(C)CC[C@H](O)[C@@](C)(CO)[C@@H]5CC[C@]43C)[C@@H]2C1` were, in that order, 115%, 94% and -0.23.
Take `CC1(C)CC[C@]2(C(=O)N[C@@H](CC(=O)O)C(=O)O)CC[C@]3(C)C(=CC[C@@H]4[C@@]5(C)Cc6nccnc6[C@@](C)(CO)[C@@H]5CC[C@]43C)[C@@H]2C1`: in data set [1], the Survival came to 81%. Besides, the viability at 72 h, 5 µM in data set [2] is 90%. Further, the logD at 4 h in data set [3] was -0.39.
For `CC1(C)CC[C@]2(C(=O)OCCCCCOC(=O)[C@]34CCC(C)(C)C[C@H]3C3=CC[C@@H]5[C@@]6(C)CC[C@H](O)[C@@](C)(CO)[C@@H]6CC[C@@]5(C)[C@]3(C)CC4)CC[C@]3(C)C(=CC[C@@H]4[C@@]5(C)CC[C@H](O)[C@@](C)(CO)[C@@H]5CC[C@]43C)[C@@H]2C1`, the Survival in data set [1] is 42%. Besides, the viability at 72 h, 5 µM in data set [2] was found to be 123%.
Turning to `CC1(C)CC[C@]2(C(=O)OCCN)CC[C@]3(C)C(=CC[C@@H]4[C@@]5(C)Cc6nccnc6[C@@](C)(CO)[C@@H]5CC[C@]43C)[C@@H]2C1`, the Survival in data set [1] worked out at 24%. Moreover, the viability at 72 h, 5 µM in data set [2] stood at 116%. The molecule further had a log distribution coefficient (logD) at 4 h in data set [3] of 0.36.
On to `CC1(C)CC[C@]2(C(=O)N3CCC[C@H]3C(=O)O)CC[C@]3(C)C(=CC[C@@H]4[C@@]5(C)Cc6nccnc6[C@@](C)(CO)[C@@H]5CC[C@]43C)[C@@H]2C1`, for which, in data set [1], the Survival was 91%. Also, the viability at 72 h, 5 µM in data set [2] was 121%. In data set [3], this molecule had a logD at 4 h of 0.38.
The like results for `CC1(C)CC[C@]2(C(=O)O)CC[C@]3(C)C(=CC[C@@H]4[C@@]5(C)Cc6nccnc6[C@@](C)(COC(=O)C6CCCCC6C(=O)O)[C@@H]5CC[C@]43C)[C@@H]2C1` (some centres undefined) were, in that order, 100%, 95% and -0.33.

These data come from ChEMBL document CHEMBL4325867, “Synthesis and biological evaluation of novel H6 analogues as drug resistance reversal agents” (Eur J Med Chem, 2019).
